Usually EC50 stands for the concentration that produces a half-maximal response. Broadly, the bioavailability is dose-corrected exposure relative to a reference, in per cent. As a reminder, the half-life is the time in which the quantity being followed falls by half. As usually defined, the clearance is a measure of how efficiently the substance is removed, as volume per time.

SMILES strings stand for the structures. In brackets after ≈: the same amount, converted by molar mass.

One data set has as its target T1, Androgen receptor (Homo sapiens, UniProt P10275).
T1 sequence (P10275 whole entry): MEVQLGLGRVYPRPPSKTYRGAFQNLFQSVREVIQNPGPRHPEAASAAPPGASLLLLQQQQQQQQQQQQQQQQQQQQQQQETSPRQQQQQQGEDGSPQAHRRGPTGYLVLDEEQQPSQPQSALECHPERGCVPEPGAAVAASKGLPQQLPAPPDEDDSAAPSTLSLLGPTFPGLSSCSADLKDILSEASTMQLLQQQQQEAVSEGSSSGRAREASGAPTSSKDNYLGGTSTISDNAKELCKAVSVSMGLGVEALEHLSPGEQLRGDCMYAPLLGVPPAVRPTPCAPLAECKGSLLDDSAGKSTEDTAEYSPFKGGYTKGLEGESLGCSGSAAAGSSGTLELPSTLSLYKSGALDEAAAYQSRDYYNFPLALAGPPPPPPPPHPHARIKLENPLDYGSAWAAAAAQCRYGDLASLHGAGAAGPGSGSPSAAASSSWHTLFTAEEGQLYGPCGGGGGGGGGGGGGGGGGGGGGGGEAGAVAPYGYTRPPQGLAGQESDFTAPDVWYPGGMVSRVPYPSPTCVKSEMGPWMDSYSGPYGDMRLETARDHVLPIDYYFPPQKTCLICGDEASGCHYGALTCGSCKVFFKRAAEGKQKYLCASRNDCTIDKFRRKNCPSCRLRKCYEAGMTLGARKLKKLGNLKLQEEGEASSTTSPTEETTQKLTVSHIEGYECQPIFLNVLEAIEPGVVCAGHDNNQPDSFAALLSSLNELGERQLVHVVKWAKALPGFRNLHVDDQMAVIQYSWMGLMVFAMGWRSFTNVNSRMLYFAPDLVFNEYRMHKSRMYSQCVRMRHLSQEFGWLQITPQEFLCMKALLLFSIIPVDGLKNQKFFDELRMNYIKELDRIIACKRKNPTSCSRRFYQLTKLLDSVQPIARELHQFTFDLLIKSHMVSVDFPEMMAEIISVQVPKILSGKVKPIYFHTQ
Description: Modulation of human androgen receptor expressed in African green monkey CV1 cells after 24 hrs by luciferase reporter gene assay. It counts as cell-based, CV-1. Summed up: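 Functional AR activity is read out by a luciferase reporter gene assay in mammalian cells transfected with the human AR gene. EC50 is derived from the response and reported as pEC50 (−log EC50).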
Background: Reporter assays use an easily measured gene product as a stand-in for the process of interest.

Data set [1] in a line: Kinetic aqueous solubility of the compound in PBS at pH 7.4 after 1 hr by chemiluminescent nitrogen detection method. It counts as physicochemical. The settings on record: read-out: Kinetic_solubility. Summed up:
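High-throughput kinetic aqueous solubility at pH 7.4. The test compound is added from a DMSO stock, and dissolved compound is quantified by chemiluminescent nitrogen detection (CLND).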

Data set [2] can be described thus: Oral bioavailability in Wistar Han rat at 10 mg/kg, administered as single dose via oral gavage by LC-MS/MS analysis. It counts as ADME, organism-based. The conditions noted are these: in vivo.
Data set [3] in a line: Half life in Wistar Han rat at 5 mg/kg, administered as single dose via oral gavage by LC-MS/MS analysis. The conditions noted are these: in vivo. The data set is classed as ADME, organism-based.
Data set [4] can be described thus: […] in iv dosed Wistar Han rat administered as single dose by LC-MS/MS analysis. The settings on record: in vivo. The data set is classed as ADME, organism-based.

In turn, `N#Cc1ccc(C(O)(C2CCCC2)C(F)(F)F)cc1Cl` (stereo not drawn) showed a concentration for a half-maximal effect (EC50) on Androgen receptor of 3.16 nM.
`Cc1c(C(O)(C#CC(C)(C)C)C(F)(F)F)ccc(C#N)c1Cl` (stereo not drawn) showed a 50% effective concentration (EC50) at Androgen receptor of 79.4 nM.
Turning to `C/C=C(\C)C(O)(c1ccc(C#N)c(C(F)(F)F)c1)C(F)(F)F` (stereo not drawn), at Androgen receptor, the concentration giving a half-maximal response (EC50) was 39.8 nM.
Still for that read-out and setting: to `Cc1c(C#N)ccc(C(C)(O)C(F)(F)F)c1C` (stereo not drawn) belongs 2510 nM; to `Cc1c(C(O)(C#CC2CC2)C(F)(F)F)ccc(C#N)c1Cl` (stereo not drawn), 15.8 nM; to `C=C(C)C(O)(c1ccc(C#N)c(C(F)(F)F)c1)C(F)(F)F` (stereo not drawn), 31.6 nM.
For `Cc1c(C(O)(C(C)C)C(F)(F)F)ccc(C#N)c1Cl` (stereo not drawn), at Androgen receptor, a half-maximal effect (EC50) was put at 0.794 nM.
In the case of `N#Cc1ccc(C(O)(c2cocn2)C(F)(F)F)cc1C(F)(F)F` (stereo not drawn), at Androgen receptor, the EC50 is 1.26 nM. Besides, the solubility kinetic at 1 h in data set [1] was above 700 µM. The bioavailability in data set [2] is 83%. For the same compound, the half-life in data set [3] was 8 h.
The like results for `Cc1c(C(O)(c2cocn2)C(F)(F)F)ccc(C#N)c1C(F)(F)F` (stereo not drawn) were, in that order, 0.501 nM, above 400 µM, 100% and 5.5 h.
Turning to `Cc1c(C(O)(C(C)(C)C)C(F)(F)F)ccc(C#N)c1Cl` (stereo not drawn), on Androgen receptor, the concentration for a half-maximal effect (EC50) is 79.4 nM.
Still for that read-out and setting: to `CC(C)C(O)(c1ccc(C#N)c(Cl)c1Cl)C(F)(F)F` (stereo not drawn) belongs 0.794 nM.
Still for that read-out and setting: the figure for `CC(O)(c1ccc(C#N)c(Cl)c1Cl)C(F)(F)F` (stereo not drawn) is 63.1 nM.
The same measure, in the same setting: the figure for `N#Cc1ccc(C(O)(c2ccc(Cl)o2)C(F)(F)F)cc1C(F)(F)F` (stereo not drawn) is 2.51 nM; for `C=CC(O)(c1ccc(C#N)c(C(F)(F)F)c1)C(F)(F)F` (stereo not drawn) it is 12.6 nM; for `Cc1c(C(O)(c2nccs2)C(F)(F)F)ccc(C#N)c1C(F)(F)F` (stereo not drawn) it is 10.5 nM.
`Cc1c(C(O)(C2CC2)C(F)(F)F)ccc(C#N)c1Cl` (stereo not drawn): at Androgen receptor, a half-maximal effect (EC50) was put at 0.2 nM.
As to `Cc1c(C(O)(C(F)(F)F)C(F)(F)F)ccc(C#N)c1C(F)(F)F`, on Androgen receptor, the EC50 was 1.58 nM.
Same read-out and setting: the figure for `CC(C)CC(O)(c1ccc(C#N)c(Cl)c1Cl)C(F)(F)F` (stereo not drawn) is 3.16 nM.
The same measure, in the same setting: the figure for `Cc1c(C(C)(C)C(O)C(F)(F)F)ccc(C#N)c1C(F)(F)F` (stereo not drawn) is 15.8 nM.
On Androgen receptor, `N#Cc1ccc(C(O)(C2CC2)C(F)(F)F)cc1Cl` (stereo not drawn) gave an EC50 of 0.398 nM. Besides, the solubility kinetic at 1 h in data set [1] was above 400 µM. For the same compound, the bioavailability in data set [2] stood at 80%. Moreover, in data set [3], the half-life was 18 h. In addition, the clearance in data set [4] was 0.72 L/h/kg.
On Androgen receptor, `N#Cc1ccc(C(O)(C2CC2)C(F)(F)F)c(Cl)c1Cl` (stereo not drawn) gave an EC50 of 0.2 nM.
Compound `CC(C)C(O)(c1ccc(C#N)c(Cl)c1)C(F)(F)F` (stereo not drawn) had a half-maximal effective concentration (EC50) at Androgen receptor of 3.98 nM.
In the case of `N#Cc1ccc(C(O)(c2ccco2)C(F)(F)F)cc1C(F)(F)F` (stereo not drawn), at Androgen receptor, the EC50 is 1.26 nM.
`N#Cc1ccc(C(O)(CO)C(F)(F)F)cc1C(F)(F)F` (stereo not drawn): the concentration giving a half-maximal response (EC50) on Androgen receptor was 10000 nM.
On Androgen receptor, `Cc1c(C(O)(CC(C)(C)C)C(F)(F)F)ccc(C#N)c1Cl` (stereo not drawn) showed an EC50 of 3.98 nM.
As to `Cc1c(C(O)(C2CC2)C(F)(F)F)ccc(C#N)c1C(F)(F)F` (stereo not drawn), the 50% effective concentration (EC50) at Androgen receptor was 0.0316 nM. Besides, the solubility kinetic at 1 h in data set [1] is 245 µM (≈ 79.2 µg/mL). The same compound registered a bioavailability in data set [2] of 37%. For the same compound, the half-life in data set [3] was 10 h.
As to `N#Cc1ccc(C(O)(C(F)(F)F)C(F)(F)F)cc1C(F)(F)F`, the EC50 at Androgen receptor is 15.8 nM.
`Cc1c(C#N)ccc(C(O)(CC(C)(C)C)C(F)(F)F)c1C` (stereo not drawn) gave a 50% effective concentration (EC50) on Androgen receptor of 20 nM.
Consider `CCC(O)(c1ccc(C#N)c(C(F)(F)F)c1)C(F)(F)F` (stereo not drawn), for which the concentration giving a half-maximal response (EC50) on Androgen receptor was 3.98 nM. The compound further returned a bioavailability in data set [2] of 70%. In data set [3], this compound showed a half-life of 83 h.
The compound `CC(C)C(O)(c1ccc(C#N)c(C(F)(F)F)c1)C(F)(F)F` (stereo not drawn) gave an EC50 on Androgen receptor of 7.94 nM.
Same read-out and setting: to `Cc1c(C#N)ccc(C(O)(C2CC2)C(F)(F)F)c1C` (stereo not drawn) belongs 1.58 nM.
On the same count and under the same terms, to `Cc1c(C(O)(c2ccc(Cl)s2)C(F)(F)F)ccc(C#N)c1C(F)(F)F` (stereo not drawn) belongs 5.62 nM; to `CC(C)(C)CC(O)(c1ccc(C#N)c(Cl)c1Cl)C(F)(F)F` (stereo not drawn), 3.16 nM.
Consider `N#Cc1ccc(C(O)(c2cscn2)C(F)(F)F)cc1C(F)(F)F` (stereo not drawn), for which the midpoint of the response on Androgen receptor, the EC50, lay at 2 nM.
As for `Cc1c(C(O)(C(F)(F)F)C(F)(F)F)ccc(C#N)c1Cl`, it took 20 nM to reach a half-maximal effect at Androgen receptor (EC50).
The compound `CCC(O)(c1ccc(C#N)c(Cl)c1Cl)C(F)(F)F` (stereo not drawn) showed an EC50 on Androgen receptor of 2.51 nM.
Same read-out and setting: the figure for `Cc1c(C(C)(O)C(F)(F)F)ccc(C#N)c1C(F)(F)F` (stereo not drawn) is 3.98 nM.
Take `N#Cc1ccc(C(O)(C2CC2)C(F)(F)F)cc1C(F)(F)F` (stereo not drawn): on Androgen receptor, the concentration for a half-maximal effect (EC50) was 0.158 nM. Moreover, the bioavailability in data set [2] came out at 86%. Besides, the half-life in data set [3] was 20 h.
With `Cc1c(C(O)(c2ccco2)C(F)(F)F)ccc(C#N)c1C(F)(F)F` (stereo not drawn), the concentration for a half-maximal effect (EC50) on Androgen receptor was 0.251 nM.
Same read-out and setting: the figure for `CCC(O)(c1ccc(C#N)c(Cl)c1C)C(F)(F)F` (stereo not drawn) is 2 nM; for `N#Cc1ccc(C(O)(C2CCC2)C(F)(F)F)cc1Cl` (stereo not drawn) it is 1.58 nM; for `N#Cc1ccc(C(O)(c2ccc(Cl)s2)C(F)(F)F)cc1C(F)(F)F` (stereo not drawn) it is 20 nM.
Take `Cc1c(C(O)(C(C)C)C(F)(F)F)ccc(C#N)c1C(F)(F)F` (stereo not drawn): the EC50 on Androgen receptor is 0.251 nM.
On the same count and under the same terms, the figure for `N#Cc1ccc(C(O)(c2nccs2)C(F)(F)F)cc1C(F)(F)F` (stereo not drawn) is 2 nM.
Regarding `N#Cc1ccc(C(O)(C2CCC2)C(F)(F)F)cc1C(F)(F)F` (stereo not drawn), a half-maximal response at Androgen receptor (EC50) required 1.58 nM.
Consider `Cc1c(C#N)ccc(C(O)(C(C)C)C(F)(F)F)c1C` (stereo not drawn), for which, at Androgen receptor, the midpoint of the response, the EC50, lay at 12.6 nM.
Still for that read-out and setting: the figure for `Cc1c(C(O)(c2ccc(Cl)o2)C(F)(F)F)ccc(C#N)c1C(F)(F)F` (stereo not drawn) is 2.88 nM.
The same measure, in the same setting: the figure for `Cc1c(C(O)(c2cscn2)C(F)(F)F)ccc(C#N)c1C(F)(F)F` (stereo not drawn) is 5.89 nM; for `CC(C)(C)C(O)(c1ccc(C#N)c(Cl)c1)C(F)(F)F` (stereo not drawn) it is 158 nM.
Same read-out and setting: the figure for `N#Cc1ccc(C(O)(C2CCC2)C(F)(F)F)c(Cl)c1Cl` (stereo not drawn) is 0.631 nM.
`Cc1c(C(O)(C2CCC2)C(F)(F)F)ccc(C#N)c1C(F)(F)F` (stereo not drawn) showed an EC50 on Androgen receptor of 0.2 nM.

For the origin of these results see ChEMBL document CHEMBL3817832, “Optimizing Ligand Efficiency of Selective Androgen Receptor Modulators (SARMs)” (ACS Med Chem Lett, 2016).
